Experimental data taken from ChEMBL document CHEMBL4364329, “Prodrug Activation by a Viral Protease: Evaluating Combretastatin Peptide Hybrids To Selectively Target Infected Cells” (ACS Med Chem Lett, 2019).
Calls of active or inactive are those of the source. No cut-off for these calls is given here. Non-standard residues stand in square brackets, D forms with d. Residues, ends and D or L forms follow the SMILES beside them. ξ: configuration not given here. *: point of attachment. X1 = COc1ccc(/C=C\c2cc(OC)c(OC)c(OC)c2)cc1N*; 2Abz = Nc1ccccc1C(=O)O; ξNle = CCCCC(N)C(=O)O; Bz = O=C(c1ccccc1)*

Tests used:
Tubulin (Sus scrofa) = Tubulin (Sus scrofa) (UniProt P02554+P02550); experiment: Inhibition of porcine tubulin polymerization at 10 uM preincubated at 37 degC for 30 mins followed by chilling to 0 degC and subsequent addition of GTP by microtiter plate based absorbance detection assay relative to control; assay type: protein assay
Chain of Tubulin (Sus scrofa) (P02550 whole entry, looked up): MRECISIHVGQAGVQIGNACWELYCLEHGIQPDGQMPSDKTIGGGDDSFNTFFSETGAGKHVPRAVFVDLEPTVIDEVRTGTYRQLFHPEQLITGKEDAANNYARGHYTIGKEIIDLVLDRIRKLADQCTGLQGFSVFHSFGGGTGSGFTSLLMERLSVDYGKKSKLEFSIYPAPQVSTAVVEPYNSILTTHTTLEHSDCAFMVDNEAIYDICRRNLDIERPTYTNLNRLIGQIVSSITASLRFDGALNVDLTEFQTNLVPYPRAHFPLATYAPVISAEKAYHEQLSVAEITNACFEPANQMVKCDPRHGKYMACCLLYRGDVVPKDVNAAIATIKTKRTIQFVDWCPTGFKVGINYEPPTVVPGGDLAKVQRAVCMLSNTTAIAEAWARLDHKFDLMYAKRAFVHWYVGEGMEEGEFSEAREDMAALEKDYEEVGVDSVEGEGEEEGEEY
Chain of Tubulin (Sus scrofa) (P02554 whole entry, looked up): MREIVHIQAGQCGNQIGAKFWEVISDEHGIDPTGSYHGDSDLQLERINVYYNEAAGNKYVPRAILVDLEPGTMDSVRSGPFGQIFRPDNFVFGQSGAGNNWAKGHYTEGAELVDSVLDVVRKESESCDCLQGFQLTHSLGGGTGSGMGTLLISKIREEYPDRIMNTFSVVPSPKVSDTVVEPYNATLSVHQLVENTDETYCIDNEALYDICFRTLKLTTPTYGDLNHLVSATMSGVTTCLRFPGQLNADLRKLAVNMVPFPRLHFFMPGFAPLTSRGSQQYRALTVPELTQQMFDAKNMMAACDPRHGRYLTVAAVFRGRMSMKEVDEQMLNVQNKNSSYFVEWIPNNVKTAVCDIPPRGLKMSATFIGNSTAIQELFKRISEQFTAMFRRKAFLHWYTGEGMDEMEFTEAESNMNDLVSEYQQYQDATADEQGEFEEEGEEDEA

HeLa = experiment: Cytotoxicity against human HeLa cells harboring Dengue virus serotype 2 NS2B-NS3 protease assessed as reduction in cell viability after 72 hrs by cell titer blue assay; assay type: functional, cell-based
In short: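 DENV2 protease-expressing HeLa cells (DENV2proHeLa) were incubated with compound for 72 h. CC50 was determined from triplicate wells.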

[1] = molecular target: Genome polyprotein (dengue virus type 2) (UniProt P29990); experiment: Inhibition of Dengue virus serotype 2 NS2B-NS3 protease expressed in Escherichia coli BL21 lambda (DE3) cells at 250 uM preincubated with enzyme for 15 mins followed by 2-Abz-Nle-Lys-Arg-Arg-Ser-(3-NO2)-Tyr-NH2 FRET substrate addition measured for 15 mins by fluorescence analysis
[2] = tested on: CCCCC(NC(=O)c1ccccc1N)C(=O)N[C@@H](CCCCN)C(=O)N[C@@H](CCCNC(=N)N)C(=O)N[C@@H](CCCNC(=N)N)C(=O)N[C@@H](CO)C(=O)N[C@@H](Cc1ccc(O)cc1)C(N)=O; experiment: (§1) Substrate activity at Dengue virus serotype 2 NS2B-NS3 protease expressed in Escherichia coli BL21 lambda (DE3) cells assessed as Km for compound hydrolysis in TRIS buffer at pH 9 incubated for 10 mins at room temperature by Lineweaver-Burk plot analysis; assay type: ADME, dengue virus type 2
In short: (§2)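 Recombinant DENV NS2B-NS3 protease at 1 μM incubated with substrate from 100 μM up to 1 mM in pH 9 buffer for 10 min at room temperature. Triplicate wells. Km, vmax and kcat were derived from a Lineweaver–Burk plot.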

[3] = tested on: COc1ccc(/C=C\c2cc(OC)c(OC)c(OC)c2)cc1NC(=O)CNC(=O)[C@H](CCCNC(=N)N)NC(=O)[C@H](CCCCN)NC(=O)c1ccccc1; experiment: as §1; assay type: ADME, dengue virus type 2; in short: as §2
[4] = tested on: COc1ccc(/C=C\c2cc(OC)c(OC)c(OC)c2)cc1NC(=O)[C@H](C)NC(=O)[C@H](CCCNC(=N)N)NC(=O)[C@H](CCCNC(=N)N)NC(=O)c1ccccc1; experiment: as §1; assay type: ADME, dengue virus type 2; in short: as §2
[5] = tested on: COc1ccc(/C=C\c2cc(OC)c(OC)c(OC)c2)cc1NC(=O)CNC(=O)CNC(=O)[C@H](CCCNC(=N)N)NC(=O)[C@H](CCCNC(=N)N)NC(=O)c1ccccc1; experiment: as §1; assay type: ADME, dengue virus type 2; in short: as §2
[6] = tested on: COc1ccc(/C=C\c2cc(OC)c(OC)c(OC)c2)cc1NC(=O)CNC(=O)[C@H](CCCNC(=N)N)NC(=O)[C@H](CCCNC(=N)N)NC(=O)c1ccccc1; experiment: as §1; assay type: ADME, dengue virus type 2; in short: as §2

| Compound | inhibition (Tubulin (Sus scrofa)) | Activity (HeLa) | other results |
| --- | --- | --- | --- |
| COc1ccc(/C=C\c2cc(OC)c(OC)c(OC)c2)cc1N | 33.1% | Toxic |  |
| COc1ccc(/C=C\c2cc(OC)c(OC)c(OC)c2)cc1NC(=O)CCNC(=O)[C@H](CCCNC(=N)N)NC(=O)[C@H](CCCNC(=N)N)NC(=O)c1ccccc1 | 3.4% | Toxic |  |
| COc1ccc(/C=C\c2cc(OC)c(OC)c(OC)c2)cc1NC(=O)CN | 61% |  |  |
| COc1ccc(/C=C\c2cc(OC)c(OC)c(OC)c2)cc1NC(=O)CNC(=O)[C@H](CCCNC(=N)N)NC(=O)[C@H](CCCCN)NC(=O)c1ccccc1 | -5.7% | Toxic |  |
| COc1ccc(/C=C\c2cc(OC)c(OC)c(OC)c2)cc1NC(=O)CNC(=O)[C@H](CCCNC(=N)N)NC(=O)[C@H](CCCNC(=N)N)NC(=O)c1ccccc1 | 26% | Toxic |  |
| COc1ccc(/C=C\c2cc(OC)c(OC)c(OC)c2)cc1NC(=O)[C@H](C)N | 40.5% |  |  |
| COc1ccc(/C=C\c2cc(OC)c(OC)c(OC)c2)cc1NC(=O)[C@H](C)NC(=O)[C@H](CCCNC(=N)N)NC(=O)[C@H](CCCCN)NC(=O)c1ccccc1 | -4.9% |  |  |
| COc1ccc(/C=C\c2cc(OC)c(OC)c(OC)c2)cc1NC(=O)[C@H](C)NC(=O)[C@H](CCCNC(=N)N)NC(=O)[C@H](CCCNC(=N)N)NC(=O)c1ccccc1 | 3.4% | Toxic |  |
| COc1ccc(/C=C\c2cc(OC)c(OC)c(OC)c2)cc1NC(=O)[C@H](CO)NC(=O)[C@H](CCCNC(=N)N)NC(=O)[C@H](CCCCN)NC(=O)c1ccccc1 | -4.2% |  |  |
| COc1ccc(/C=C\c2cc(OC)c(OC)c(OC)c2)cc1NC(=O)[C@H](CO)NC(=O)[C@H](CCCNC(=N)N)NC(=O)[C@H](CCCNC(=N)N)NC(=O)c1ccccc1 | 1.9% | Toxic |  |
| COc1ccc(/C=C\c2cc(OC)c(OC)c(OC)c2)cc1O | 60.3% | Toxic |  |
| N=C(N)NCCC[C@H](NC(=O)[C@H](CCCNC(=N)N)NC(=O)c1ccccc1)C(=O)O (Bz-Arg-Arg-OH) |  |  | inhibition [1]: 35% |
| N=C(N)NCCC[C@H](NC(=O)[C@H](CCCCN)NC(=O)c1ccccc1)C(=O)O (Bz-Lys-Arg-OH) |  |  | inhibition [1]: 12.2% |
| COc1ccc(/C=C\c2cc(OC)c(OC)c(OC)c2)cc1NC(=O)CNC(=O)CNC(=O)[C@H](CCCNC(=N)N)NC(=O)[C@H](CCCNC(=N)N)NC(=O)c1ccccc1 (Bz-RRGG-X1) | 13.4% | Toxic |  |
| CCCCC(NC(=O)c1ccccc1N)C(=O)N[C@@H](CCCCN)C(=O)N[C@@H](CCCNC(=N)N)C(=O)N[C@@H](CCCNC(=N)N)C(=O)N[C@@H](CO)C(=O)N[C@@H](Cc1ccc(O)cc1)C(N)=O (stereo partly drawn) (H-[2Abz][ξNle]KRRSY-NH2) | inactive |  |  |
| Genome polyprotein (Dengue virus 2 Thailand/16681/84) |  |  | Km [2]: 182 µM; Vmax [2]: 10.1 µM/min; kcat [2]: 0.168 s⁻¹; Km [3]: 173 µM; Vmax [3]: 2.14 µM/min; kcat [3]: 0.0357 s⁻¹; Km [4]: 949 µM; Vmax [4]: 17 µM/min; kcat [4]: 0.284 s⁻¹; Km [5]: 144 µM; Vmax [5]: 4.69 µM/min; kcat [5]: 0.0782 s⁻¹; Km [6]: 225 µM; Vmax [6]: 6.18 µM/min; kcat [6]: 0.103 s⁻¹ |
